The values that follow come from PMC11000255 (Journal of the American Chemical Society, 2024).

For data set [1] the following is noted: phenolic core of ubiquinol; cited from earlier work.
Data set [2] is classed as physicochemical. To be noted: excess of butylamine; for fold increased half-life / diminished rate compared to salicylaldehyde: vs salicylaldehyde.
Another data set is described as follows: ionization constants. The format is physicochemical.
The target of another data set is prohibitin-2 (PHB2) (Homo sapiens, UniProt Q99623). Briefly: TMT18plex lysine ligandability profiling, PHB2. The format is binding. To be noted: 100 μM, 8 h, breast cancer cells. A digest of the protocol:
(§1)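 Live MDA-MB-231 or MDA-MB-436 breast cancer cells were exposed to the test compound (100 µM, 8 h) or DMSO vehicle. Lysates (soluble and insoluble fractions) were chased with a desthiobiotin-tagged lysine-specific STP ester probe, trypsin-digested, streptavidin-enriched and quantified by TMTpro-18plex. Lysines had to be quantified in all biological triplicates and TMT channels. A lysine counted as liganded at ≥60% loss of probe enrichment relative to DMSO.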

The target of another data set is stathmin (STMN1) (Homo sapiens, UniProt P16949). Briefly: TMT18plex lysine ligandability profiling, STMN1. The format is binding. To be noted: 100 μM, 8 h, breast cancer cells. A digest of the protocol: as §1
stathmin (STMN1), sequence (P16949 whole entry): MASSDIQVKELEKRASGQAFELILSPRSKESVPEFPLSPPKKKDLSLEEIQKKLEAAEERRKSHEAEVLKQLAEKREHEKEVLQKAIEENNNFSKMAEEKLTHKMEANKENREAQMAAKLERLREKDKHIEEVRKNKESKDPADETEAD
Data set [3] deals with MDA-MB-231 cells. The experiment in a line: in-gel fluorescence profiling of clickable probes. The format is cell-based, human. As to conditions: in MDA-MB-231 cells.
For a further data set, the target named is annexin A4 (ANXA4) (Homo sapiens, UniProt P09525). The experiment in a line: TMT18plex lysine ligandability profiling, ANXA4. The format is binding. To be noted: liganded = ≥60% reduction in probe enrichment; single meroterpenoid. In short, it runs like this: as §1
annexin A4 (ANXA4), sequence (P09525 whole entry): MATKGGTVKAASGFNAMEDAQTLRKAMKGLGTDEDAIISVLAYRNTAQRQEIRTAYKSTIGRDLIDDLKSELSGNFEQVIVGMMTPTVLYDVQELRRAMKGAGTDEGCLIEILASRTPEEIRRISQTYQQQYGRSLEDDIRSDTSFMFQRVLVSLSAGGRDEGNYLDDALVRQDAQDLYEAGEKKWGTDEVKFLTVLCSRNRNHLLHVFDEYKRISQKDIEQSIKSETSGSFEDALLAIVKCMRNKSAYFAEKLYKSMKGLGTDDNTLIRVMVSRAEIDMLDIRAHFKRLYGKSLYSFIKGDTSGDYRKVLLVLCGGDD
The target in the next data set is K413R-IDH2 (Homo sapiens, UniProt P48735, K413R). Briefly: oxidative IDH2 activity, K413R-IDH2 in HEK293T cell lysates. The format is biochemical. A digest of the protocol:
(§2)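 HEK293T lysates expressed recombinant IDH2: WT, K299 mutants, K413R, or double K299R/K413R. Lysate was preincubated with the test compound (single-point 100 µM, or a dose series; 1 h, 37 °C). α-KG production from D-(+)-threo-isocitrate (1.3 mM, 1 h, 25 °C) was measured.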

A further data set deals with K678R-PFKM (Homo sapiens, UniProt P08237, K678R). Briefly: F6P phosphorylation assay, K678R-PFKM in HEK293T cell lysates. The format is biochemical. In short, it runs like this: (§3)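 Epitope-tagged WT-PFKM or K678R-PFKM was recombinantly expressed in HEK293T cells and used as lysate. Lysate was preincubated with the test compound (single-point 100 µM, or a dose series; 2 h, 37 °C).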
K678R-PFKM, sequence (P08237 whole entry K678R): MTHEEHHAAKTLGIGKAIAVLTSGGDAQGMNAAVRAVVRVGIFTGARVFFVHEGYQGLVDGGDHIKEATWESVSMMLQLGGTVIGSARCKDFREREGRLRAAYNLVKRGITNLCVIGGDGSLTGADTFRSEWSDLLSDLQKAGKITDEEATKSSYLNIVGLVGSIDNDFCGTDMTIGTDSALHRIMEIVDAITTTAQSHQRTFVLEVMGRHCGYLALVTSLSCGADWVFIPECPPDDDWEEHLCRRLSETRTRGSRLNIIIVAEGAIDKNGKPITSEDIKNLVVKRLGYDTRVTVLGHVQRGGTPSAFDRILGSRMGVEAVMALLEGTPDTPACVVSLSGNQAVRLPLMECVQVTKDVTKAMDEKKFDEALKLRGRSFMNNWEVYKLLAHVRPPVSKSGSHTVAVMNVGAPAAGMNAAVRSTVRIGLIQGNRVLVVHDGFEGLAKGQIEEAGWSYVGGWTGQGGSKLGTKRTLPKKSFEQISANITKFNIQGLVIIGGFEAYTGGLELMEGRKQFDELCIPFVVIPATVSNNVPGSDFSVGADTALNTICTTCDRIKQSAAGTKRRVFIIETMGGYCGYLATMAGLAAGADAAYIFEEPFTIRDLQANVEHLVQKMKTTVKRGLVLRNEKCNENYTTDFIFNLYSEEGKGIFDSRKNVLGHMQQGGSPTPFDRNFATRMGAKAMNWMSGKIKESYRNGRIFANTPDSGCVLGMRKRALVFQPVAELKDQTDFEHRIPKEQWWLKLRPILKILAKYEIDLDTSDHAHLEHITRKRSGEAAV

In another data set the target is K299R/K413R-IDH2 (Homo sapiens, UniProt P48735, K299R/K413R). Briefly: oxidative IDH2 activity, K299R/K413R-IDH2 in HEK293T cell lysates. The format is biochemical.
K299R/K413R-IDH2, sequence (P48735 40-452 K299R/K413R): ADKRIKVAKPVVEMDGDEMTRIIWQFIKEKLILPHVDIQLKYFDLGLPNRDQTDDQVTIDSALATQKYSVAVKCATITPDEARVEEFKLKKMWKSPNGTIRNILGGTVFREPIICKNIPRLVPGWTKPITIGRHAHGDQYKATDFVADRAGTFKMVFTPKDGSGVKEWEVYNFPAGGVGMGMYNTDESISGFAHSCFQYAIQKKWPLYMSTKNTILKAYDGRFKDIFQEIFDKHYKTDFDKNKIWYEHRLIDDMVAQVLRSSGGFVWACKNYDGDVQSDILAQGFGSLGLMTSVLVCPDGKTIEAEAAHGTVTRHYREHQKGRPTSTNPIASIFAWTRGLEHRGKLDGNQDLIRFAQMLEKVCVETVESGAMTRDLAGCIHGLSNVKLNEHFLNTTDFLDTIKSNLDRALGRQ
The next data set deals with K299R-IDH2 (Homo sapiens, UniProt P48735, K299R). The experiment in a line: oxidative IDH2 activity, K299R-IDH2 in HEK293T cell lysates. The format is biochemical. In short, it runs like this:
as §2

The target of another data set is R140Q-IDH2 (Homo sapiens, UniProt P48735, R140Q). Briefly: reductive activity. The format is biochemical. In short, it runs like this:
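Lysates of HEK293T cells expressed recombinant R140Q-IDH2, alone or with K299R or K299R/K413R added. Lysate was preincubated with the test compound (single-point 100 µM, or a dose series; 2 h, 20 °C). 2-HG production from α-KG substrate (0.6 mM, 1 h, 25 °C) was measured.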

Data set [4] has as its target T1, ABHD12 (Homo sapiens, UniProt Q8N2K0).
T1 sequence (Q8N2K0 1-398): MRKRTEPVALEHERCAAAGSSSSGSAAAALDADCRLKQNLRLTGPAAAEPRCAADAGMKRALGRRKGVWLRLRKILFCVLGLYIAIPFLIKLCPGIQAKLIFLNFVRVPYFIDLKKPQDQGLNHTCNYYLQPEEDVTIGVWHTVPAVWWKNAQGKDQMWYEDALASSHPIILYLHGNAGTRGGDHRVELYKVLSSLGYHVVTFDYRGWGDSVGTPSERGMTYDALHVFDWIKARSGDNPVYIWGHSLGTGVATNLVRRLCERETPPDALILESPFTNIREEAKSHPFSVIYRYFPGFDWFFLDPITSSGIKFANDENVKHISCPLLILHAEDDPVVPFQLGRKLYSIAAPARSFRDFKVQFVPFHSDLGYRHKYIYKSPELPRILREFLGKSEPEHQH
Briefly: TMT18plex lysine ligandability profiling, ABHD12. The format is binding. As to conditions: both MDA-MB-231 and MDA-MB-436 cell lines. In short, it runs like this:
as §1

The target of the next data set is T2, WT-ABHD12 (Homo sapiens, UniProt Q8N2K0).
T2 sequence (Q8N2K0 1-398): T1 sequence (Q8N2K0 1-398)
Briefly: LC/MS-based LPS hydrolysis assay, WT-ABHD12 in HEK293T cell lysates. The format is biochemical. A digest of the protocol:
(§4)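 Recombinant ABHD12 (WT, S246A and K373 mutants) was expressed in HEK293T cells and used as cell lysate. Lysate was preincubated with the test compound (single-point 100 µM, or a dose series; 1 h, 37 °C), then given 17:1 LPS substrate (100 µM, 20 min, 37 °C).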

A further data set addresses IDH2 (Homo sapiens, UniProt P48735). Briefly: immunoblotting analysis of IDH2 homodimerization. A digest of the protocol:
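Flag-tagged WT- and R140Q-IDH2, with K299 and K413 mutants, were recombinantly expressed in HEK293T cells. Lysates were treated with the test compound, and IDH2 homodimer formation was read by immunoblot.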
(In general: In western blotting, separated proteins are transferred to a membrane and probed.)

Data set [5] relates to MDA-MB-231 cells. The experiment in a line: untargeted lipidomics profiling of treated cells. The format is cell-based, human. To be noted: 100 μM, 8 h.
The target in the next data set is WT-IDH2 (Homo sapiens, UniProt P48735). The experiment in a line: oxidative IDH2 activity. The format is biochemical. A digest of the protocol:
as §2

The target in the next data set is WT-PFKM (Homo sapiens, UniProt P08237). The experiment in a line: F6P phosphorylation assay, WT-PFKM in HEK293T cell lysates. The format is biochemical. A digest of the protocol: as §3
WT-PFKM, sequence (P08237 whole entry): as the sequence (P08237 whole entry K678R) above, with R678K counted along it
The target in another data set is transthyretin (TTR) (Homo sapiens, UniProt P02766). The experiment in a line: TMT18plex lysine ligandability profiling, TTR. As to conditions: liganded = ≥60% reduction in probe enrichment; single meroterpenoid. The format is binding. In short, it runs like this: as §1
The next data set concerns the target K373R-ABHD12 (Homo sapiens, UniProt Q8N2K0, K373R). The experiment in a line: LC/MS-based LPS hydrolysis assay, K373R-ABHD12 in HEK293T cell lysates. The format is biochemical. A digest of the protocol: as §4
Data set [6] concerns the target T1, ABHD12. The experiment in a line: immunoblot analysis of high-molecular-weight ABHD12 aggregates. As to conditions: recombinant ABHD12, immunoblot. In short, it runs like this:
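Flag-tagged WT and K373R ABHD12 expressed recombinantly in HEK293T cells; lysates treated with increasing test compound, then labeled with TAMRA-FP. Read-out by in-gel fluorescence plus Western blot, tracking monomeric and high-molecular-weight ABHD12 bands.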

The next data set addresses OCIAD2 (Homo sapiens, UniProt Q56VL3). Briefly: TMT18plex lysine ligandability profiling, OCIAD2. The format is binding. To be noted: 100 μM, 8 h. A digest of the protocol: as §1
Data set [7] addresses mitochondrial citrate synthase (CS) (Homo sapiens, UniProt O75390). Briefly: TMT18plex lysine ligandability profiling, CS. The format is binding. To be noted: MDA-MB-231 cells. A digest of the protocol: as §1

WT-IDH2, sequence (P48735 40-452): as the sequence (P48735 40-452 K299R/K413R) above, with R260K, R374K counted along it
prohibitin-2 (PHB2), sequence (Q99623 whole entry): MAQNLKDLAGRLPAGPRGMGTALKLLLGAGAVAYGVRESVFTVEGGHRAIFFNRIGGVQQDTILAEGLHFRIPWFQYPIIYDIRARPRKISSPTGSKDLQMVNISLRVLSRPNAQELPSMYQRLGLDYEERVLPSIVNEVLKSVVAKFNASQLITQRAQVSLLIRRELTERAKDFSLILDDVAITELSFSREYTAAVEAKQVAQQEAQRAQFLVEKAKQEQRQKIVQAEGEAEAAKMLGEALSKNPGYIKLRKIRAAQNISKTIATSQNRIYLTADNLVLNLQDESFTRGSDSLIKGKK
OCIAD2, sequence (Q56VL3 whole entry): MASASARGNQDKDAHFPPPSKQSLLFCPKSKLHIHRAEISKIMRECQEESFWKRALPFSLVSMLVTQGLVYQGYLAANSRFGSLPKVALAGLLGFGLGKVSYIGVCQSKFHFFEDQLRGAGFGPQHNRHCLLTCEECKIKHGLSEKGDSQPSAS
R140Q-IDH2, sequence (P48735 40-452 R140Q): as the sequence (P48735 40-452 K299R/K413R) above, with R101Q, R260K, R374K counted along it
IDH2, sequence (P48735 40-452): as the sequence (P48735 40-452 K299R/K413R) above, with R260K, R374K counted along it
K373R-ABHD12, sequence (Q8N2K0 whole entry K373R): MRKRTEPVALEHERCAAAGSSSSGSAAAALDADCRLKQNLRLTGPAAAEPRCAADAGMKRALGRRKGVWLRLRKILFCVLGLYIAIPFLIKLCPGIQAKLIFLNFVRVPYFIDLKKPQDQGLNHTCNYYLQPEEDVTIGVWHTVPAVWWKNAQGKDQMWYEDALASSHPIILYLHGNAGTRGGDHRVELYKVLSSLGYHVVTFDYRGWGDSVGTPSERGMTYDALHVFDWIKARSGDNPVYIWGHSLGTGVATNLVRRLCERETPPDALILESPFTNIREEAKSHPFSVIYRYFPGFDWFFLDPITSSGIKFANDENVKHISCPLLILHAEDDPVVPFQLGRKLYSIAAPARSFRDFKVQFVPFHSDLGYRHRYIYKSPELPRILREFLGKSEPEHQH
K299R-IDH2, sequence (P48735 40-452 K299R): as the sequence (P48735 40-452 K299R/K413R) above, with R374K counted along it
K413R-IDH2, sequence (P48735 40-452 K413R): as the sequence (P48735 40-452 K299R/K413R) above, with R260K counted along it
mitochondrial citrate synthase (CS), sequence (O75390 28-466): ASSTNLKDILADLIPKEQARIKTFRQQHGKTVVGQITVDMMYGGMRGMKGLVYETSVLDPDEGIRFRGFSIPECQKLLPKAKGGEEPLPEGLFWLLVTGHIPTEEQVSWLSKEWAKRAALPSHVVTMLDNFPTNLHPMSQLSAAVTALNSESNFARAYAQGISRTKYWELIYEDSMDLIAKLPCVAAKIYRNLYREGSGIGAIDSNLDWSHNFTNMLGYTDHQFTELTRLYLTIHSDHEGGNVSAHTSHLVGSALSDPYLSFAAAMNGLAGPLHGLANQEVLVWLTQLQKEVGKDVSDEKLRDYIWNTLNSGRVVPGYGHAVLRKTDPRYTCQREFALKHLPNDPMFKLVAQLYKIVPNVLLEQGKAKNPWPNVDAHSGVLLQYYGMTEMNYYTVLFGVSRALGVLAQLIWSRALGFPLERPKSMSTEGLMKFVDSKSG

With `COc1c(O)c(C)c(C/C=C(\C)CC/C=C(\C)CC/C=C(\C)CC/C=C(\C)CC/C=C(\C)CC/C=C(\C)CC/C=C(\C)CC/C=C(\C)CC/C=C(\C)CCC=C(C)C)c(O)c1OC` [ubiquinol], in [1], the “calculated pKa1” value is listed as 5.31 and the “calculated pKa2” value is listed as 10.86.
For orientation: pKa means the negative logarithm of the acid dissociation constant. Consider `Cc1c(O)c(C=O)c(O)c(C(=O)CC(C)C)c1O` [grandinol], for which, in data set [2] (vs jensenone), the “fold diminished rate compared to jensenone” value is 30 fold. Also, the pKa in the data set “ionization constants” is 10.9.
With `CC(C)CC(=O)c1c(O)c(C=O)c2c(c1O)C[C@H]1C[C@H]3C[C@H](C3(C)C)[C@@]1(C)O2` [(−)-euglobal-G2], on prohibitin-2 (PHB2), the “ligandability of K24 in PHB2” value is 61%. In addition, the “ligandability of K128 in STMN1” value on stathmin (STMN1) is 11%.
Consider `CC(C)CC(=O)c1c(O)c(C=O)c(O)c2c1O[C@@]1(CC2)CC[C@H]2C[C@@H]1C2(C)C` [(−)-euglobal-G4], for which, in the data set with MDA-MB-231 cells [3], the “competitive blockade of azide probe (−)-11 labeling” value is “blockade of probe (−)-11 labeling for a subset of protein targets in a dose-dependent manner”. Further, the “engagement of K246 in ANXA4” value on annexin A4 (ANXA4) was “exclusively targeted”.
One may read the IC50 as the concentration at which inhibition is half-maximal. A low value points to inhibition by little substance. As to `CC(C)CC(=O)c1c(O)c(C=O)c(O)c(C=O)c1O` [jensenone], the IC50 is 21.4 µM on K413R-IDH2; > 100 µM at K678R-PFKM; > 100 µM against K299R/K413R-IDH2; 29.8 µM against K299R-IDH2; 26.2 µM against R140Q-IDH2; 32.6 µM on WT-ABHD12. Also, the IC50 at WT-IDH2 stood at 20.9 µM; against WT-PFKM it was 10.8 µM; against K373R-ABHD12, 45.7 µM. Further, the “oxidative activity following treatment” value at K299R/K413R-IDH2 (double mutant K299R/K413R-IDH2, 100 μM, 1 h, 20 °C) is on record as “essentially preserved its oxidative activity”. The “effect on reductive activity (2-HG production)” value at R140Q-IDH2 (100 μM, 2 h, 20 °C) is “fully abolished the reductive activity”. In addition, the “ligandability of K373 in ABHD12” value on ABHD12 [4] turned out to be 76%. Further, the “residual ABHD12 LPS hydrolysis activity” value at WT-ABHD12 (100 μM, 1 h, 37 °C, 17:1 LPS substrate) was 23%. On IDH2, the IDH2 homodimerization entry is on record as “unexpected induction of IDH2 homodimerization”. The “levels of monoacylglycerophosphoserine LPS(18:0)” value with MDA-MB-231 cells [5] was “significantly elevated levels”. In addition, the “levels of stearic acid FA(18:0)” value in the data set on MDA-MB-231 cells [5] is given as “concurrent reduction”. For the same molecule, at WT-IDH2 (100 μM, 1 h, 37 °C), the “effect on IDH2 oxidative activity” value was “complete functional inhibition”. For the same molecule, the “inhibitory effect on catalytic activity of PFKM” value against WT-PFKM (100 μM, 2 h, 37 °C, among the meroterpenoids assessed) is “most pronounced inhibitory effects”. Further, at transthyretin (TTR), the “engagement of K35 in TTR” value is reported as “selectively engaged”. Moreover, in the data set “ionization constants”, the pKa amounted to 10.5. The “formation of high-molecular-weight ABHD12 aggregates” value on ABHD12 [6] is “marked reduction in the monomeric form of ABHD12 and a concomitant increase in high-molecular-weight ABHD12 aggregates”.
For `O=Cc1c(O)cc(O)cc1O` [phloroglucinaldehyde], the “fold increased half-life / diminished rate compared to salicylaldehyde” value in [2] was 80 fold.
(+)-euglobal-G2: on prohibitin-2 (PHB2), the “ligandability of K24 in PHB2” value is given as 26%. In addition, the figures for the “ligandability of K99 in OCIAD2” value on OCIAD2 (MDA-MB-231 cells) and at OCIAD2 (MDA-MB-436 cells) were 92% and 49%, respectively. The “ligandability of K128 in STMN1” value at stathmin (STMN1) came to 67%.
On to `CC(C)CC(=O)c1c(O)c(C=O)c2c(c1O)CC[C@@]1(CC[C@H]3C[C@@H]1C3(C)C)O2` [(−)-euglobal-G3], for which the “engagement of K76 in CS” value in data set [7] is “exclusively targeted”.
With `O=Cc1ccccc1` [benzaldehyde], the “fold increased half-life / diminished rate compared to salicylaldehyde” value in data set [2] is listed as 10 fold.
